Test results published in ChEMBL document CHEMBL1121674, “Gastric antisecretory agents. 2. Antisecretory activity of 9-[(aminoalkyl)thio]-9H-xanthenes and 5-[(aminoalkyl)thio]-5H-[1]benzopyrano[2,3-b]pyridines” (1981).

Tests used:
Canis familiaris [1] = assay: Percent reduction of histamine stimulated gastric acid secretion in adult mongrel dog after intravenous administration at 5 mg/kg.; assay type: functional, Canis lupus familiaris, Stomach
In short: (§1)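 Heidenhain-pouch mongrel dogs given histamine infusion at 0.4 (μg/kg)/min. Compound given iv 1 h after infusion start. 30-min collections, volume recorded and aliquot titrated for acid. AO = volume × acid concentration, summed for 3 h post-dose and divided by 3-h control AO from the same dog. % inhibition = 100 − percent of control. Usually one dog per compound.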

Canis familiaris [2] = assay: Percent reduction of histamine stimulated gastric acid secretion in adult mongrel dog after peroral administration of compound at 8 mg/kg; assay type: functional, Canis lupus familiaris, Stomach; conditions: route oral
In short: (§2)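 Heidenhain-pouch mongrel dogs given histamine infusion at 0.4 (μg/kg)/min. Compound given orally by gavage 1 h after infusion start. 30-min secretions collected and titrated for acid. AO = volume × acid concentration, summed over 3 h after dosing and expressed against 3-h control AO in the same dog. % inhibition = 100 − percent of control. Usually a single dog.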

Rattus norvegicus = assay: Percent reduction of gastric acid secretion in pylorus ligated rat after intraperitoneal administration at 40 mg/kg.; assay type: functional, Stomach
In short: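 Male Charles River CD outbred albino rats, 150-200 g, pylorus ligated; compound dissolved in 2.5% Tween 80 and given ip (0.5 mL/200 g) at ligation. Stomachs removed after 4 h. Gastric content volume recorded, acid titrated with 0.1 N NaOH to pH 7.0, AO in mequiv/4 h. Six rats per compound, eight controls; % inhibition = 100 − 100×(mean test AO/mean control AO); Student's t test.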

Canis familiaris [3] = assay: Percent reduction of histamine stimulated gastric acid secretion in adult mongrel dog after intravenous administration of compound at 5 mg/kg; stimulated gastric acid secretion; assay type: functional, organism-based; set-up: dose 5 mg/kg; conditions: Canis lupus familiaris, Stomach; in short: as §1
Canis familiaris [4] = assay: Percent reduction of histamine stimulated gastric acid secretion in adult mongrel dog after peroral administration of compound at 8 mg/kg; Animal vomited upon compound administration; assay type: functional, organism-based; set-up: dose 8 mg/kg; conditions: Canis lupus familiaris, Stomach; in short: as §2

Question: With `Cl.c1ccc2c(c1)Oc1ncccc1C2SCCN1CCCCC1` (stereo not drawn) as the compound, how does the Reduction (Canis familiaris [1]) read?
Answer: 63%

Question: What about the Reduction (Canis familiaris [2]) of the same compound?
Answer: <30%

Question: And the Reduction (Rattus norvegicus)?
Answer: 61%

Question: With `Cl.NCCCSC1c2ccccc2Oc2cc(Cl)ccc21` (stereo not drawn) as the compound, how does the Reduction (Canis familiaris [1]) read?
Answer: <30%

Question: What about the Reduction (Rattus norvegicus) of the same compound?
Answer: 79%

Question: What does the source list for `Cl.Clc1ccc2c(c1)Oc1ccccc1C2SCCN1CCOCC1` (stereo not drawn)?
Answer: Reduction (Canis familiaris [1]): 39%; Reduction (Rattus norvegicus): 70%

Question: `Cl.c1ccc2c(c1)Oc1ccccc1C2SCCCN1CCOCC1` was tested. Which Reduction (Canis familiaris [1]) did it give?
Answer: 47%

Question: What about the Reduction (Rattus norvegicus) of the same compound?
Answer: 98%

Question: What does the source list for `Cl.c1ccc2c(c1)Oc1ccccc1C2SCCN1CCOCC1`?
Answer: Reduction (Canis familiaris [1]): 56%; Reduction (Canis familiaris [2]): <30%; Reduction (Rattus norvegicus): 93%

Question: With `Cl.NCCSC1c2ccccc2Oc2ncccc21` (stereo not drawn) as the compound, how does the Reduction (Canis familiaris [1]) read?
Answer: <30%

Question: And the Reduction (Rattus norvegicus)?
Answer: <30%

Question: With `CN(C)CCSC1c2ccccc2Oc2ncccc21.Cl` (stereo not drawn) as the compound, how does the Reduction (Canis familiaris [1]) read?
Answer: <30%

Question: What about the Reduction (Rattus norvegicus) of the same compound?
Answer: 79%

Question: How did the Reduction (Canis familiaris [1]) turn out when `COc1ccc2c(c1)Oc1ccccc1C2SCCN1CCCCC1.Cl` (stereo not drawn) was run?
Answer: <58%

Question: And the Reduction (Canis familiaris [2])?
Answer: <30%

Question: What about the Reduction (Rattus norvegicus) of the same compound?
Answer: 47%

Question: `Cl.c1ccc2c(c1)Oc1ncccc1C2SCCN1CCOCC1` (stereo not drawn) was tested. Which Reduction (Canis familiaris [1]) did it give?
Answer: 66%

Question: What about the Reduction (Rattus norvegicus) of the same compound?
Answer: 64%

Question: `COc1ccc2c(c1)C(SCCN1CCCCC1)c1ccccc1O2.Cl` (stereo not drawn) was tested. Which Reduction (Canis familiaris [1]) did it give?
Answer: <30%

Question: What about the Reduction (Rattus norvegicus) of the same compound?
Answer: 73%

Question: `Cl.Clc1ccc2c(c1)Oc1ccccc1C2SCCN1CCCCC1` (stereo not drawn) was tested. Which Reduction (Canis familiaris [1]) did it give?
Answer: <30%

Question: And the Reduction (Rattus norvegicus)?
Answer: 80%

Question: How did the Reduction (Canis familiaris [1]) turn out when `Cc1ccc2c(c1)C(SCCCN)c1ccccc1O2.Cl` (stereo not drawn) was run?
Answer: 80%

Question: And the Reduction (Canis familiaris [2])?
Answer: <50%

Question: What about the Reduction (Rattus norvegicus) of the same compound?
Answer: 100%

Question: Which Reduction (Canis familiaris [1]) does the source give for `Cl.NCCSC1c2ccccc2Oc2ccccc21` here?
Answer: <30%

Question: What about the Reduction (Rattus norvegicus) of the same compound?
Answer: 35%

Question: How did the Reduction (Canis familiaris [3]) turn out when `COc1ccc2c(c1)C(SCCN1CCOCC1)c1ccccc1O2.Cl` (stereo not drawn) was run?
Answer: stimulated gastric acid secretion

Question: What about the Reduction (Rattus norvegicus) of the same compound?
Answer: 94%

Question: For `CN(C)CCSC1c2ccccc2Oc2ccc(Cl)cc21.Cl` (stereo not drawn), which Reduction (Canis familiaris [1]) is on record?
Answer: <30%

Question: What about the Reduction (Rattus norvegicus) of the same compound?
Answer: 55%

Question: What does the source list for `Cl.Clc1cccc2c1Oc1ccccc1C2SCCN1CCCCC1` (stereo not drawn)?
Answer: Reduction (Canis familiaris [1]): 44%; Reduction (Rattus norvegicus): 87%

Question: For `CN/C(=N\CCSCc1nc[nH]c1C)NC#N` [CIMETIDINE], which Reduction (Canis familiaris [1]) is on record?
Answer: 84%

Question: What about the Reduction (Canis familiaris [2]) of the same compound?
Answer: 86%

Question: What about the Reduction (Rattus norvegicus) of the same compound?
Answer: 74%

Question: What does the source list for `Cc1ccc2c(c1)C(SCCN1CCCCC1)c1ccccc1O2.Cl` (stereo not drawn)?
Answer: Reduction (Canis familiaris [1]): <30%; Reduction (Rattus norvegicus): 88%

Question: With `Cl.NCCCSC1c2ccccc2Oc2ccccc21` as the compound, how does the Reduction (Canis familiaris [1]) read?
Answer: 68%

Question: And the Reduction (Canis familiaris [4])?
Answer: Animal vomited upon compound administration

Question: What about the Reduction (Rattus norvegicus) of the same compound?
Answer: 44%

Question: How did the Reduction (Canis familiaris [1]) turn out when `Cc1cccc2c1Oc1ccccc1C2SCCN1CCCCC1.Cl` (stereo not drawn) was run?
Answer: <30%

Question: And the Reduction (Rattus norvegicus)?
Answer: 85%

Question: How did the Reduction (Canis familiaris [1]) turn out when `CN(C)CCSC1c2ccccc2Oc2ccccc21.Cl` was run?
Answer: <30%

Question: And the Reduction (Rattus norvegicus)?
Answer: 65%

Question: Which Reduction (Canis familiaris [1]) does the source give for `Cc1ccc2c(c1)C(SCCN1CCOCC1)c1ccccc1O2.Cl` (stereo not drawn) here?
Answer: 50%

Question: What about the Reduction (Rattus norvegicus) of the same compound?
Answer: 93%

Question: Which results are given for `Cl.NCCCSC1c2ccccc2Oc2ccc(Cl)cc21` (stereo not drawn)?
Answer: Reduction (Canis familiaris [1]): 39%; Reduction (Rattus norvegicus): 89%

Question: `Cl.c1ccc2c(c1)Oc1ccccc1C2SCCCN1CCCCC1` was tested. Which Reduction (Canis familiaris [1]) did it give?
Answer: 30%

Question: And the Reduction (Rattus norvegicus)?
Answer: 88%

Question: Which Reduction (Canis familiaris [1]) does the source give for `Cl.NCCCSC1c2ccccc2Oc2c(Cl)cccc21` (stereo not drawn) here?
Answer: 33%

Question: And the Reduction (Rattus norvegicus)?
Answer: 99%

Question: Which Reduction (Canis familiaris [1]) does the source give for `Cl.Clc1cccc2c1Oc1ccccc1C2SCCN1CCOCC1` (stereo not drawn) here?
Answer: 42%

Question: What about the Reduction (Rattus norvegicus) of the same compound?
Answer: 86%

Question: `Cc1cccc2c1Oc1ccccc1C2SCCCN.Cl` (stereo not drawn) was tested. Which Reduction (Canis familiaris [1]) did it give?
Answer: 87%

Question: And the Reduction (Canis familiaris [4])?
Answer: Animal vomited upon compound administration

Question: What about the Reduction (Rattus norvegicus) of the same compound?
Answer: 71%

Question: How did the Reduction (Rattus norvegicus) turn out when `Cl.c1ccc2c(c1)Oc1ncccc1C2SCCCN1CCOCC1` (stereo not drawn) was run?
Answer: 62%

Question: For `COc1ccc2c(c1)C(SCCN(C)C)c1ccccc1O2.Cl` (stereo not drawn), which Reduction (Canis familiaris [1]) is on record?
Answer: <30%

Question: And the Reduction (Rattus norvegicus)?
Answer: 63%

Question: For `Cl.NCCSC1c2ccccc2Oc2ccc(Cl)cc21` (stereo not drawn), which Reduction (Canis familiaris [1]) is on record?
Answer: <30%

Question: And the Reduction (Rattus norvegicus)?
Answer: 74%

Question: With `Cc1cccc2c1Oc1ccccc1C2SCCN1CCOCC1.Cl` (stereo not drawn) as the compound, how does the Reduction (Canis familiaris [1]) read?
Answer: <30%

Question: What about the Reduction (Rattus norvegicus) of the same compound?
Answer: 71%

Question: With `Cl.c1ccc2c(c1)Oc1ccccc1C2SCCN1CCCCC1` as the compound, how does the Reduction (Canis familiaris [1]) read?
Answer: <30%

Question: What about the Reduction (Rattus norvegicus) of the same compound?
Answer: 98%

Question: Which Reduction (Canis familiaris [1]) does the source give for `COc1ccc2c(c1)Oc1ccccc1C2SCCN1CCOCC1.Cl` (stereo not drawn) here?
Answer: 77%

Question: And the Reduction (Canis familiaris [2])?
Answer: <30%

Question: And the Reduction (Rattus norvegicus)?
Answer: 44%
